Laboratory results as given in ChEMBL document CHEMBL3870311, “Synthesis and biological evaluation of C1-O-substituted-3-(3-butylamino-2-hydroxy-propoxy)-xanthen-9-one as topoisomerase IIα catalytic inhibitors” (Eur J Med Chem, 2016).
Active and inactive are the calls of the source. No cut-off for these calls is given here.

Tests used:
[1] = target: T1, DNA topoisomerase 2-alpha (Homo sapiens, UniProt P11388); test: Inhibition of human topoisomerase-2 alpha at 20 uM using supercoiled pBR322 DNA as substrate after 30 mins by agarose gel electrophoresis relative to control
T1 sequence (P11388 whole entry): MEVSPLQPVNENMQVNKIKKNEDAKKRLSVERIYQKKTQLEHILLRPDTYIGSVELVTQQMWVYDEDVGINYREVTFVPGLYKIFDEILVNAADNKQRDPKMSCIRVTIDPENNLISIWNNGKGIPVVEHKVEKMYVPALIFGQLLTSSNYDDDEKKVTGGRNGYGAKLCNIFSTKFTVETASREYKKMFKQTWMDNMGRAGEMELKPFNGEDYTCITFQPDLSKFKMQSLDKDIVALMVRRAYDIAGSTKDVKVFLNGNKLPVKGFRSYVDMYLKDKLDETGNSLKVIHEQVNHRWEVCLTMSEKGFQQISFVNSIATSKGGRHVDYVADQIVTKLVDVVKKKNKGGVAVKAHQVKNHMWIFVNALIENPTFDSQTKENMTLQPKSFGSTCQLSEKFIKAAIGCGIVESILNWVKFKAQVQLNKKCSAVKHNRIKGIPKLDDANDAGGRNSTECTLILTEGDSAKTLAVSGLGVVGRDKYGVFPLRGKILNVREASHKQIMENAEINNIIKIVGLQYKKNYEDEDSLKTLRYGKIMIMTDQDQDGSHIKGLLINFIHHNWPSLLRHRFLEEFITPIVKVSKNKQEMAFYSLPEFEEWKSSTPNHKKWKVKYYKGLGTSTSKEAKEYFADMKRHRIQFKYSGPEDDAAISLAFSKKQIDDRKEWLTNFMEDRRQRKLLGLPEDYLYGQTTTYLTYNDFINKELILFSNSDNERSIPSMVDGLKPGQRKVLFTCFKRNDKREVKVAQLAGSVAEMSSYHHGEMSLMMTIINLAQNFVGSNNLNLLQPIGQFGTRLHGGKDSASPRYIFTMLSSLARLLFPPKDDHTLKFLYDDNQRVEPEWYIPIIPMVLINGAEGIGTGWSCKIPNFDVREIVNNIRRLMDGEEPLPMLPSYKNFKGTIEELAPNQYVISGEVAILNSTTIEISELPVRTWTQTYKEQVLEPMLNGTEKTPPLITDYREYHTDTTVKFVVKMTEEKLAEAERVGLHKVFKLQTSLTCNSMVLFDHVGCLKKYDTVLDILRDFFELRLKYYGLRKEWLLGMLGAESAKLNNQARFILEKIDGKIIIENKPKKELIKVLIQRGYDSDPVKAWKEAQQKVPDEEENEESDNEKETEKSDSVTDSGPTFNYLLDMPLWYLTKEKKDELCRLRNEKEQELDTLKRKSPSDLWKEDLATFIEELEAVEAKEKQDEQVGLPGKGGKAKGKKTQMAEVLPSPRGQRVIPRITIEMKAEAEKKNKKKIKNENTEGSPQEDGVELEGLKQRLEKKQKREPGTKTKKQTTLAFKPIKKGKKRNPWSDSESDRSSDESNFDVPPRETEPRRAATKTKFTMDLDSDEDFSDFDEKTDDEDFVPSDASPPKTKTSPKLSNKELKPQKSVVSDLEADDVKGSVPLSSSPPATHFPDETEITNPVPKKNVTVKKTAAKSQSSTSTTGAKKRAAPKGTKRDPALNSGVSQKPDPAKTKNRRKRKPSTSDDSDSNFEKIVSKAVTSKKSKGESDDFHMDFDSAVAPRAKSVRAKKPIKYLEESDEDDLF

[2] = Cytotoxicity against human HCT15 cells assessed as reduction in cell growth after 72 hrs by CCK8 assay; type: functional, cell-based; conditions: HCT-15, 72 h
Method in brief: (§1)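 Cells (2~4 x 10^4 per well) seeded overnight in media with 10% FBS, 37 °C, 5% CO₂, then exposed to graded compound concentrations for 72 h. CCK-8 solution added for a further 4 h; absorbance read at 450 nm. IC₅₀ from four-parameter logistic fit; adriamycin, etoposide and camptothecin as positive controls.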

[3] = Cytotoxicity against human T47D cells assessed as reduction in cell growth after 72 hrs by CCK8 assay; type: functional, cell-based; method in brief: as §1
[4] = Cytotoxicity against human HeLa cells assessed as reduction in cell growth after 72 hrs by CCK8 assay; type: functional, cell-based; method in brief: as §1
[5] = Cytotoxicity against human NCI-N87 cells assessed as reduction in cell growth after 72 hrs by CCK8 assay; type: functional, cell-based; conditions: NCI-N87, 72 h; method in brief: as §1
[6] = target: T1, DNA topoisomerase 2-alpha; test: Poisoning activity at human topoisomerase-2 alpha assessed as stabilization of enzyme-pBR322 DNA cleavage complex by measuring linear DNA formation at 100 uM after 30 mins by agarose gel electrophoresis; conditions: 0.5 h
[7] = target: T1, DNA topoisomerase 2-alpha; test: Poisoning activity at topoisomerase-2 alpha in human T47D cells assessed as induction of DNA damage by measuring comet formation at 5 to 10 uM after 24 hrs by SYBR Green staining based inverted fluorescence microscopic analysis; type: cell-based
Method in brief: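 Alkaline comet assay: T47D cells seeded in six-well plates, treated at ~70% confluence with 5 or 10 µM compound for 24 h, trypsinized, embedded in low-melting agarose. Lysis 30 min at 4 °C, alkaline unwinding (pH>13) 30 min, electrophoresis 20 min at 15 V, SYBR Green stain; imaged by inverted fluorescence microscopy, percent DNA in tail quantified.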

[8] = target: T1, DNA topoisomerase 2-alpha; test: Inhibition of human topoisomerase-2 alpha at 100 uM using supercoiled pBR322 DNA as substrate after 30 mins by agarose gel electrophoresis method relative to control
[9] = target: T1, DNA topoisomerase 2-alpha; test: Inhibition of topoisomerase-2 alpha catalytic activity in human T47D cells assessed as increase in free topoisomerase-2 alpha level at 50 uM after 2 hrs by Western blot method; type: cell-based
Method in brief: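 T47D cells (2 x 10^5 per well) seeded overnight, treated 2 h at 37 °C with 50 µM compound or etoposide in serum-free RPMI. Harvested cells washed in PBS, lysed in 62.5 mM Tris-HCl pH 6.8, 1 mM EDTA, 2% SDS with sonication; cleared supernatant run on 10% SDS-PAGE and free topo IIα detected by Western blot.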

SMILES	inhibition [1]	IC50 [2]	IC50 [3]	IC50 [4]	IC50 [5]	Activity [6]	Activity [7]	inhibition [8]	inhibition [9]
COc1cc([C@@H]2c3cc4c(cc3[C@@H](O[C@@H]3O[C@@H]5CO[C@@H](C)O[C@H]5[C@H](O)[C@H]3O)[C@H]3COC(=O)[C@H]23)OCO4)cc(OC)c1O [ETOPOSIDE]	45.6%	1060 nM	2800 nM	10000 nM	1290 nM	Active	Active	–	–
CCCCNCC(O)COc1cc(OCCc2ccc(Cl)cc2)c2c(=O)c3ccccc3oc2c1 (centres undefined)	23 to 23.3%	2130 nM	630 nM	1370 nM	3630 nM	–	–	94.4%	Active
